Common to all, as to parameters: scale not given: the % may be the effect or the level left
For test [1], the system named is Platelet. The test is described as follows: Inhibition of platelet activating factor-induced platelet aggregation in rabbit platelets at 100 ug/mL treated […] before […] challenge relative to control. It is filed as functional, Oryctolagus cuniculus. An outline of the steps:
(§1)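 Rabbit platelets were preincubated at 37 °C for 3 min with compound at 100 μg/mL, or with 0.5% DMSO as the control, before the inducer was added. Inducers were thrombin 0.1 U/mL, arachidonic acid 100 μM, collagen 10 μg/mL, or PAF. The read-out was % aggregation, with 3–6 replicates.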

Test [2] relates to Platelet. The test is described as follows: Inhibition of collagen-induced platelet aggregation in rabbit platelets at 100 ug/mL treated […] before […] challenge relative to control. It is filed as functional, Oryctolagus cuniculus. An outline of the steps:
as §1

Test [3] deals with Platelet. As to the kind of experiment: Inhibition of arachidonic acid-induced platelet aggregation in rabbit platelets at 100 ug/mL treated […] before […] challenge relative to control. It is filed as functional, Oryctolagus cuniculus. Summed up:
as §1

In test [4] the test system is Platelet. As to the kind of experiment: Inhibition of thrombin-induced platelet aggregation in rabbit platelets at 100 ug/mL treated […] before thrombin challenge relative to control. It is filed as functional, Oryctolagus cuniculus. An outline of the steps:
as §1

Test [5] relates to Platelet. The test is described as follows: Inhibition of platelet activating factor-induced platelet aggregation in rabbit platelets at 50 ug/mL treated […] before […] challenge relative to control. It is filed as functional, Oryctolagus cuniculus. An outline of the steps: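 PAF-induced aggregation of rabbit platelets was run after 3 min preincubation at 37 °C with compound at graded levels or 0.5% DMSO control. PAF is given as 2 ng/mL in the footnote and 2 nM in the column header. Output is % aggregation with n per point.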

Test [6] deals with Platelet. The test is described as follows: Inhibition of platelet activating factor-induced platelet aggregation in rabbit platelets at 5 ug/mL treated 3 mins before platelet activating factor challenge relative to control.
The subject of test [7] is Platelet. The test is described as follows: Inhibition of platelet activating factor-induced platelet aggregation in rabbit platelets at 10 ug/mL treated 3 mins before platelet activating factor challenge relative to control.
Test [8] concerns Platelet. The test is described as follows: Inhibition of platelet activating factor-induced platelet aggregation in rabbit platelets at 20 ug/mL treated 3 mins before platelet activating factor challenge relative to control.
The test system of test [9] is Platelet. As to the kind of experiment: Inhibition of arachidonic acid-induced platelet aggregation in rabbit platelets at 20 ug/mL treated 30 mins before […] challenge relative to control. It counts as functional, Oryctolagus cuniculus.
Test [10] concerns Platelet. The test is described as follows: Inhibition of arachidonic acid-induced platelet aggregation in rabbit platelets at 50 ug/mL treated 30 mins before […] challenge relative to control. It is filed as functional, Oryctolagus cuniculus.
In test [11] the test system is Platelet. The test is described as follows: Inhibition of thrombin-induced platelet aggregation in rabbit platelets at 50 ug/mL treated 30 mins before thrombin challenge relative to control. It counts as functional, Oryctolagus cuniculus.
For test [12], the system named is Platelet. As to the kind of experiment: Inhibition of collagen-induced platelet aggregation in rabbit platelets at 50 ug/mL treated 30 mins before […] challenge relative to control. It is filed as functional, Oryctolagus cuniculus.
Test [13] deals with Platelet. As to the kind of experiment: Inhibition of arachidonic acid-induced platelet aggregation in rabbit platelets at 50 ug/mL treated 3 min before arachidonic acid challenge relative to control.
In test [14] the test system is Platelet. As to the kind of experiment: Inhibition of arachidonic acid-induced platelet aggregation in rabbit platelets at 10 ug/mL treated 3 mins before arachidonic acid challenge relative to control.
Test [15] relates to Platelet. As to the kind of experiment: Inhibition of arachidonic acid-induced platelet aggregation in rabbit platelets at 5 ug/mL treated 3 mins before arachidonic acid challenge relative to control.

Our source for the Activity values is ChEMBL document CHEMBL1151319, “Antiplatelet aggregation constituents from Annona purpurea” (1998).

Take `COc1cc2c(O)c3c4c(cc(OC)c(OC)c4c2cc1OC)CCN3C`: the Activity in test [1] was 0%; in test [2], 12.7%; in test [3], 21.8%; in test [4], 78.8%; in test [5] it was 0%; in [6], 77.9%. In addition, the Activity in [7] was found to be 64.9%; in test [8] it was 25.2%.

On to `COc1cc2c(cc1OC)-c1c(OC)c(OC)c(O)c3c1[C@@H](C2)N(C)CC3` [THALBAICALIDINE], for which the Activity stood at 73.6% in test [1]; 0% in test [2]; 4.2% in [3]; 86.3% in [4]; 82.2% in test [9]; 72.2% in [10].

For the compound `COc1cc2c(cc1OC)-c1c(OC)c(OC)cc3ccnc(c13)C2=O` [OXOGLAUCINE], the Activity in test [11] worked out at 87%; in [5], 84.4%; in test [12], 74.4%; in test [13], 55.8%.

As for `COc1cc2c(cc1OC)-c1c(OC)c(OC)c(OC)c3ccnc(c13)C2=O` [OXOPURPUREINE], the Activity in test [1] was determined as 87.2%; in test [2], 53.5%; in test [3], 43.7%.

With `COc1cc2c(cc1OC)-c1c(OC)c(O)cc3c1[C@H](C2)N(C)CC3` [PREDICENTRINE], the Activity was 74% in test [1]; 0% in test [2]; 0% in test [3]; 88.9% in test [4]; 83.2% in test [9]; 62% in test [10].

As for `COc1cc2c3c(cc4ccccc4c3c1O)N(C)CC2` [DEHYDROLIRINIDINE], the Activity amounted to 51.7% in test [1]; 0% in [2]; 0% in test [3]; 86.3% in [4]; 77.6% in test [9]; 23.8% in test [10]. In [14], this compound displayed an Activity of 82.8%.

Take `COc1cc2ccnc3c2c(c1OC)-c1ccccc1C3=O` [LYSICAMINE]: the Activity in test [11] is 88.9%; in test [5], 83.7%; in test [12], 55.2%; in test [10], 16.3%.

Turning to `CNCCc1c(OC)c(OC)c(OC)c2c1ccc1cc(OC)c(OC)cc12` [THALICPUREINE], the Activity in [1] is 0%; in test [2], 0%; in test [3], 0%; in test [4], 33.6%; in [9] it was 41.9%; in test [5] it was 3.9%. The Activity in [10] turned out to be 0%; in test [15], 83.7%; in [14], 74.2%; in [6], 82.4%; in test [7] it was 78.8%; in test [8], 55.5%.
